Results as given in ChEMBL document CHEMBL1828624, “Synthesis and antioxidant activity of oxazolyl/thiazolylsulfonylmethyl pyrazoles and isoxazoles” (Eur J Med Chem, 2011).
Converted amounts (≈) assume the structure as drawn. The source made the active and inactive calls. No cut-off for these calls is given here.

Tests used:
Type in all cases: functional
[1] = Antioxidant activity assessed as hydrogen peroxide scavenging activity at 75 ug/ml relative to control
[2] = Antioxidant activity assessed as nitric oxide scavenging activity at 50 ug/ml after 150 mins by Griess method relative to control
Procedure, shortened: (§1)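 NO was generated from sodium nitroprusside (10 mM) in phosphate buffer saline (0.2 M, pH 7.4). Compounds were added at […] and incubated 150 min at 25 °C. Percent scavenging was calculated from control (all reagents minus compound) and sample absorbances. Run in triplicate.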

[3] = system: Radical scavenging activity; assay: Antioxidant activity assessed as DPPH free radical scavenging activity at 100 ug/ml after 30 mins by spectrophotometric analysis relative to control
Procedure, shortened: (§2)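 Compounds in methanol at […] were mixed with 0.004% (w/v) methanolic DPPH. After 30 min at room temperature, absorbance was read at 517 nm against a blank. Percent inhibition was calculated from control (all reagents minus compound) and sample absorbances. Run in triplicate.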

[4] = system: Radical scavenging activity; assay: Antioxidant activity assessed as DPPH free radical scavenging activity after 30 mins by spectrophotometric analysis; procedure, shortened: as §2
[5] = Antioxidant activity assessed as nitric oxide scavenging activity at 75 ug/ml after 150 mins by Griess method relative to control; procedure, shortened: as §1
[6] = system: Radical scavenging activity; assay: Antioxidant activity assessed as DPPH free radical scavenging activity at 50 ug/ml after 30 mins by spectrophotometric analysis relative to control; procedure, shortened: as §2
[7] = Antioxidant activity assessed as hydrogen peroxide scavenging activity at 100 ug/ml relative to control
[8] = system: Radical scavenging activity; assay: Antioxidant activity assessed as DPPH free radical scavenging activity at 75 ug/ml after 30 mins by spectrophotometric analysis relative to control; procedure, shortened: as §2
[9] = Antioxidant activity assessed as hydrogen peroxide scavenging activity at 50 ug/ml relative to control
[10] = Antioxidant activity assessed as nitric oxide scavenging activity at 100 ug/ml after 150 mins by Griess method relative to control; procedure, shortened: as §1

For `O=S(=O)(CC1=NCCS1)c1c(-c2ccc(Cl)cc2)noc1-c1ccc(Cl)cc1`, the Activity [1] was “inactive”, the Activity [2] was “inactive” and the inhibition [3] was “inactive”. The IC50 [4] was “Not Active”, the Activity [5] was “inactive” and the inhibition [6] was “inactive”. The Activity [7] was “inactive”, the inhibition [8] was “inactive” and the Activity [9] was “inactive”. The Activity [10] was “inactive”.
For `O=S(=O)(CC1=NCCS1)C1=NNCC1c1ccc(Cl)cc1` (stereo not given), the Activity [1] was “inactive”, the Activity [2] was “inactive” and the inhibition [3] was “inactive”. The IC50 [4] was “Not Active”, the Activity [5] was “inactive” and the inhibition [6] was “inactive”. For the same compound, the Activity [7] was “inactive”, the inhibition [8] was “inactive” and the Activity [9] was “inactive”. The Activity [10] was “inactive”.
For `Cc1ccc(C2CNN=C2S(=O)(=O)CC2=NCCO2)cc1` (stereo not given), the Activity [1] was 42.1%, the Activity [2] was 45.9% and the inhibition [3] was 49.8%. The IC50 [4] was 100.44 µg/mL (≈ 327 µM), the Activity [5] was 49.7% and the inhibition [6] was 38.7%. It also gave an Activity [7] of 46.8%, an inhibition [8] of 43.6% and an Activity [9] of 41.3%. The Activity [10] was 51.4%.
For `O=S(=O)(CC1=NCCO1)c1c(-c2ccc(Cl)cc2)nn(-c2ccccc2)c1-c1ccc(Cl)cc1`, the Activity [1] was “inactive”, the Activity [2] was “inactive” and the inhibition [3] was “inactive”. The IC50 [4] was “Not Active”, the Activity [5] was “inactive” and the inhibition [6] was “inactive”. For the same compound, the Activity [7] was “inactive”, the inhibition [8] was “inactive” and the Activity [9] was “inactive”. For the same compound, the Activity [10] was “inactive”.
For `O=S(=O)(CC1=NCCS1)c1c(-c2ccc(Cl)cc2)nn(-c2ccccc2)c1-c1ccc(Cl)cc1`, the Activity [1] was “inactive”, the Activity [2] was “inactive” and the inhibition [3] was “inactive”. For the same compound, the IC50 [4] was “Not Active”, the Activity [5] was “inactive” and the inhibition [6] was “inactive”. For the same compound, the Activity [7] was “inactive”, the inhibition [8] was “inactive” and the Activity [9] was “inactive”. The Activity [10] was “inactive”.
Work on `COc1ccc(C2=NOC(c3ccc(C)cc3)C2S(=O)(=O)CC2=NCCS2)cc1` (stereo not given) yielded an Activity [1] of 49.7%, an Activity [2] of 48.6% and an inhibition [3] of 58.6%. For the same compound, the IC50 [4] was 85.38 µg/mL (≈ 198 µM), the Activity [5] was 54.1% and the inhibition [6] was 46.8%. The Activity [7] was 52.6%, the inhibition [8] was 50.6% and the Activity [9] was 47.5%. The Activity [10] was 59.6%.
In the case of `O=S(=O)(CC1=NCCS1)c1c(-c2ccccc2)nn(-c2ccccc2)c1-c1ccccc1`, the Activity [1] is reported as “inactive”, the Activity [2] is reported as “inactive” and the inhibition [3] is reported as “inactive”. For the same compound, the IC50 [4] was “Not Active”, the Activity [5] was “inactive” and the inhibition [6] was “inactive”. The Activity [7] was “inactive”, the inhibition [8] was “inactive” and the Activity [9] was “inactive”. The Activity [10] was “inactive”.
`O=S(=O)(CC1=NCCO1)c1n[nH]cc1-c1ccccc1` gave an Activity [1] of 55.6%, an Activity [2] of 50.6% and an inhibition [3] of 60.8%. For the same compound, the IC50 [4] was 82.26 µg/mL (≈ 282 µM), the Activity [5] was 54.7% and the inhibition [6] was 50.1%. The Activity [7] was 58.5%, the inhibition [8] was 54.3% and the Activity [9] was 53.3%. The Activity [10] was 57.5%.
With `COc1ccc(-c2nn(-c3ccccc3)c(-c3ccc(C)cc3)c2S(=O)(=O)CC2=NCCS2)cc1` the Activity [1] was “inactive”, the Activity [2] was “inactive” and the inhibition [3] was “inactive”. The IC50 [4] was “Not Active”, the Activity [5] was “inactive” and the inhibition [6] was “inactive”. The Activity [7] was “inactive”, the inhibition [8] was “inactive” and the Activity [9] was “inactive”. For the same compound, the Activity [10] was “inactive”.
In the case of `O=S(=O)(CC1=NCCS1)C1C(c2ccccc2)=NOC1c1ccccc1` (stereo not given), the Activity [1] is reported as “inactive”, the Activity [2] is reported as “inactive” and the inhibition [3] is reported as “inactive”. For the same compound, the IC50 [4] was “Not Active”, the Activity [5] was “inactive” and the inhibition [6] was “inactive”. The Activity [7] was “inactive”, the inhibition [8] was “inactive” and the Activity [9] was “inactive”. The Activity [10] was “inactive”.
For `O=S(=O)(CC1=NCCO1)c1c(-c2ccc(Cl)cc2)noc1-c1ccc(Cl)cc1`, the Activity [1] was “inactive”, the Activity [2] was “inactive” and the inhibition [3] was “inactive”. For the same compound, the IC50 [4] was “Not Active”, the Activity [5] was “inactive” and the inhibition [6] was “inactive”. The Activity [7] was “inactive”, the inhibition [8] was “inactive” and the Activity [9] was “inactive”. The Activity [10] was “inactive”.
Compound `O=C1O[C@H]([C@@H](O)CO)C(O)=C1O` [ASCORBIC ACID] has an Activity [1] of 79.3%, an Activity [2] of 78.2% and an inhibition [3] of 83.8%. It also gave an IC50 [4] of 59.65 µg/mL (≈ 339 µM), an Activity [5] of 81.5% and an inhibition [6] of 77.2%. The Activity [7] was 83.2%, the inhibition [8] was 81% and the Activity [9] was 77.7%. It also gave an Activity [10] of 82.8%.
In the case of `O=S(=O)(CC1=NCCS1)C1=NNCC1c1ccccc1` (stereo not given), the Activity [1] is reported as “inactive”, the Activity [2] is reported as “inactive” and the inhibition [3] is reported as “inactive”. The IC50 [4] was “Not Active”, the Activity [5] was “inactive” and the inhibition [6] was “inactive”. The Activity [7] was “inactive”, the inhibition [8] was “inactive” and the Activity [9] was “inactive”. The Activity [10] was “inactive”.
With `O=S(=O)(CC1=NCCO1)c1n[nH]cc1-c1ccc(Cl)cc1` the Activity [1] was “inactive”, the Activity [2] was “inactive” and the inhibition [3] was “inactive”. The IC50 [4] was “Not Active”, the Activity [5] was “inactive” and the inhibition [6] was “inactive”. The Activity [7] was “inactive”, the inhibition [8] was “inactive” and the Activity [9] was “inactive”. The Activity [10] was “inactive”.
For `O=S(=O)(CC1=NCCO1)C1C(c2ccc(Cl)cc2)=NN(c2ccccc2)C1c1ccc(Cl)cc1` (stereo not given), the Activity [1] was “inactive”, the Activity [2] was “inactive” and the inhibition [3] was “inactive”. For the same compound, the IC50 [4] was “Not Active”, the Activity [5] was “inactive” and the inhibition [6] was “inactive”. The Activity [7] was “inactive”, the inhibition [8] was “inactive” and the Activity [9] was “inactive”. The Activity [10] was “inactive”.
Compound `COc1ccc(-c2nn(-c3ccccc3)c(-c3ccc(C)cc3)c2S(=O)(=O)CC2=NCCO2)cc1` has an Activity [1] of 68.7%, an Activity [2] of 61.6% and an inhibition [3] of 70.3%. For the same compound, the IC50 [4] was 71.07 µg/mL (≈ 146 µM), the Activity [5] was 66.6% and the inhibition [6] was 65.5%. The Activity [7] was 72.5%, the inhibition [8] was 67.6% and the Activity [9] was 67.6%. The Activity [10] was 68.2%.
With `COc1ccc(C2=NN(c3ccccc3)C(c3ccc(C)cc3)C2S(=O)(=O)CC2=NCCO2)cc1` (stereo not given) the Activity [1] was 64.3%, the Activity [2] was 59.1% and the inhibition [3] was 73.8%. The IC50 [4] was 67.74 µg/mL (≈ 138 µM), the Activity [5] was 64.9% and the inhibition [6] was 64.4%. For the same compound, the Activity [7] was 67.7%, the inhibition [8] was 70.2% and the Activity [9] was 62.5%. The Activity [10] was 70.5%.
For `COc1ccc(C2=NN(c3ccccc3)C(c3ccc(C)cc3)C2S(=O)(=O)CC2=NCCS2)cc1` (stereo not given), the Activity [1] was 43.9%, the Activity [2] was 39.4% and the inhibition [3] was 51.5%. It also gave an IC50 [4] of 97.04 µg/mL (≈ 192 µM), an Activity [5] of 44.9% and an inhibition [6] of 37.5%. The Activity [7] was 47.9%, the inhibition [8] was 45.8% and the Activity [9] was 42.6%. For the same compound, the Activity [10] was 50.7%.
